Screening data as filed in PubChem.
In the library only some 2.6% were active in any assay of this set; here they are far more common.
RanGTP-Impb inh: disruptors of Ran-importin-beta complex formation – biochemical, FRET, CFP-Ran, YFP-importin-beta, homogeneous, primary screen | AID 2216 | 1.1% of 300,000 active | inhibition, % (no concentration beside the values) | cell-free CFP-Ran/YFP-importin-beta FRET ratio;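 active = more than half of the replicate wells show a fall in the fluorescence ratio signal beyond about 16%, limit read from the data, passing the limit was not always enough; inconclusive = exactly half of the replicate wells pass the set limit; inactive = fewer than half of replicates pass the limit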;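 note: 0% = DMSO wells and 100% = Ran loaded with GDP instead of GTP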
IMP-1 inh: blocks Pseudomonas aeruginosa IMP-1 metallo-beta-lactamase. purified IMP-1, nitrocefin hydrolysis, epi-absorbance fluorescence. 0.45% of 290,000 active. inhibition, % at 5.6 µM. AID 1556;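 active = inhibition above the mean plus 3 SD of all compounds in the same screening run, cut at about 4.5% in these data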;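 note: 0% = IMP-1 with DMSO and 100% = DMSO wells lacking enzyme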
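System: purified IMP-1 / Input: IMP-1 dispensed at 0.2 nM / Medium: 50 mM HEPES pH 7.1, 50 µM ZnSO4, 0.05% Brij 35 / Timing: 15 min enzyme–compound preincubation, then 25 min nitrocefin reaction, 25 °C / Technique: plate fluorescence quenching by hydrolysis product, ex 480/em 530 nm / Repeats: singlicate testing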
Runt-CBFb FRET: inhibitors of human RUNX1 Runt domain binding to CBFb; inhibition, % at 20 µM; Cerulean-Runt/Venus-CBFb FRET ratio 530/480, 1 h; 0.46% of 220,000 active; AID 1496; Q01196+Q13951;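 active = inhibition over about 50% at 20 µM in the single-dose screen, limit read from the data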;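 note: 0% = DMSO wells and 100% = excess unlabeled CBFb competitor control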
Target sequence (Q01196 whole entry, looked up, the tested form may be a part): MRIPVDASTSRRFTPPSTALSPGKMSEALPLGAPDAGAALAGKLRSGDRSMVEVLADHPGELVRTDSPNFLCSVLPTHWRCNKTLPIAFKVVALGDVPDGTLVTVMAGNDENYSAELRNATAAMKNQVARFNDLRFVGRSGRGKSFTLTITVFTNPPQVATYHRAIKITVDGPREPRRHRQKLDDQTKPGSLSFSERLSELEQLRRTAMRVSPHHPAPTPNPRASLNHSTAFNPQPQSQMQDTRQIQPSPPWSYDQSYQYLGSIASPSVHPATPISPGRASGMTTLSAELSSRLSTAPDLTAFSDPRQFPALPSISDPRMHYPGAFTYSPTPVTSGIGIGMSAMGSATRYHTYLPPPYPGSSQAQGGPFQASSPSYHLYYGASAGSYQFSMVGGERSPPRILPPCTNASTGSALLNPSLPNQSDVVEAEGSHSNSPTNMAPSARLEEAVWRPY
Target sequence (Q13951 whole entry, looked up, the tested form may be a part): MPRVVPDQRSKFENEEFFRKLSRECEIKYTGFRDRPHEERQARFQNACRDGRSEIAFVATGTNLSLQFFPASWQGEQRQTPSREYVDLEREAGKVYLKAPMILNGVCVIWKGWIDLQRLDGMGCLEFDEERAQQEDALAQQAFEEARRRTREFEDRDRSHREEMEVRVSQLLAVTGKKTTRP
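Measured by: fluorescence energy transfer, 422 nm excitation, 530/480 nm emission; test system: Cerulean-tagged RUNX1 Runt domain (FRET donor) fusion protein; buffer or medium: Tris pH 7.5 buffer with BSA; compound: one dose, 20 µM compound, 1% DMSO; times: two 1 h room-temperature incubations shielded from light; benchmarks: unlabeled CBFb 5 µM, positive control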
VIM-2 inh: inhibitors of Pseudomonas aeruginosa VIM-2 metallo-beta-lactamase; 0.89% of 290,000 active; inhibition, % at 5.6 µM; purified VIM-2, nitrocefin hydrolysis, epi-absorbance fluorescence;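 active = inhibition above the mean of all tested compounds plus 3 SD, cutoff set per screening run, cut at about 7.5% in these data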;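 note: red hydrolysis product quenches plate fluorescence so inhibitors raise well fluorescence; 0% = enzyme with DMSO and 100% = DMSO without enzyme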
Runt-SMMHC FRET: blocks binding of human RUNX1 Runt domain to CBFb-SMMHC; Q01196+Q13951; Cerulean-Runt/Venus-CBFb-SMMHC FRET ratio 530/480, 1 h; inhibition, % at 20 µM; 0.74% of 220,000 active; AID 1434;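 active = mean inhibition across duplicate retests at 20 µM reaching about 50%, limit read from the data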;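 note: 0% = DMSO wells and 100% = wells with excess untagged CBFb-SMMHC; inhibitors lower the FRET ratio by blocking Runt binding to CBFb-SMMHC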
* marks the source's active call; other numbers are inactive results; ? = inconclusive; nt = no result given.

SMILES	RanGTP-Impb inh	IMP-1 inh	Runt-CBFb FRET	VIM-2 inh	Runt-SMMHC FRET
CCOC(=O)/C(=C/C=C1\Sc2cc(C)c(C)cc2N1CC)C(C)=O	9	4.8*	-1	3	-86
Cc1ccc(CN2C(=O)N/C(=C\c3ccc(-c4ccc(C(=O)O)cc4C)o3)C2=O)cc1	nt	-2	110*	-2	84*
COC(=O)c1ccc(NC(=O)CSc2nn3c(=O)c(C)nnc3s2)cc1	-4	-1	nt	-2	nt
CCOC(=O)C1(Cc2cccc(OC)c2)CCCN(C(=O)c2cc(C)oc2C)C1 (stereo not given)	1	-2	nt	-3	nt
CCOc1ccc(OCCC(=O)OCC(=O)N2CCN(S(=O)(=O)c3ccc(Cl)cc3)CC2)cc1	3	2	nt	0	nt
COc1cc2[nH]c(Cl)c([N+](=O)[O-])c2cc1OC	19*	-2	4	-1	36
NC(=O)c1ccc(-n2nnnc2SCC(=O)c2ccc(O)c(O)c2)cc1	-5	0	3	11*	-1
O=[N+]([O-])c1cc(Cc2ccccc2)cc(C=Nc2ccc(N3CCOCC3)cc2)c1O	-4	8.8*	-17	-4	-25
O=C(O)c1cc(-c2ccc(/C=N/Nc3ccc(Cl)cc3)o2)ccc1Cl	3	-3	16	-1	82*
COc1cccc(C(=O)NC(=S)Nc2ccc(N3CCCC3)cc2)c1	-2	-2	nt	-1	2
CCOC(=O)c1cnc(-n2nc(C)cc2C)nc1N(C)C	-1	-6	0	2	-1
O=C(O)c1cc2ccc3ccccc3c2oc1=O	?	-2	28	0	97*
COc1cccc(Nc2nc(-c3sc(NC(=O)CC(C)C)nc3C)cs2)c1	1	5.9*	4	-4	-6
COc1cc(CCCN2C(=S)NC[C@@H]2CC2CCCCC2)cc(OC)c1OC	3	nt	2	nt	-3
O=C(NCCC1CCCCN1S(=O)(=O)c1ccc(F)cc1)C(=O)Nc1ccccc1 (stereo not given)	2	nt	nt	nt	nt
Cc1cc(C)c(C(=O)COC(=O)c2cc([N+](=O)[O-])ccc2N2CCOCC2)cc1C	0	nt	nt	nt	nt
CC(C)Cn1c(-c2cccs2)nc2nc3ccccc3nc21	8	0	46	2	104*
O=c1[nH]c(C2CCN(S(=O)(=O)c3ccccc3F)CC2)nc2c1nnn2Cc1ccc2c(c1)OCCO2	12	0	nt	-1	nt
CSc1ccc(S(=O)(=O)N2CCC(C(=O)NC3CC3)CC2)cc1	2	-1	nt	-2	nt
CC(C)CN(C(=O)c1ccc(C(F)(F)F)cc1)c1c(N)n(CC(C)C)c(=O)[nH]c1=O	4	-1	nt	1	nt
CCCc1cc(=O)n2[nH]c(C)nc2n1	23*	-2	1	-2	-4
COc1ccc2o/c(=N\O)c(C(=O)Nc3ccc(C)cc3)cc2c1	4	-2	21	0	63*
Cc1ccc(/C=C/C(=O)c2ccc(C)cc2)cc1	-2	-6	-3	-2	1
COCCCn1c(C(=O)NC2CCCCC2C)cc2c(=O)n3cccc(C)c3nc21 (stereo not given)	6	-2	nt	2	nt
Cc1ccc2oc(=O)c3cc(C(=O)NCCCN4CCc5ccccc5C4)sc3c2c1	-1	0	-1	2	0
SMILES	RanGTP-Impb inh	IMP-1 inh	Runt-CBFb FRET	VIM-2 inh	Runt-SMMHC FRET
C#Cc1cccc(C(=O)N2CCCC(C(=O)c3ccc(OC)cc3C)C2)c1 (stereo not given)	-5	-3	nt	-5	nt
CCNC(=O)c1cc2c(=O)n3cccc(C)c3nc2n(CCc2ccccc2)c1=N	186*	-3	17	-2	62*
COC(=O)c1cc(S(=O)(=O)NCCc2ccc(SC)cc2)c[nH]1	0	34*	nt	-1	nt
N/C(Cc1nc2ccccc2s1)=N\O	85*	-4	4	-2	5
Cc1cc(=O)oc2cc(OC(C)C(=O)O)c(Cl)cc12 (stereo not given)	-2	-2	0	-5	47
CC(OC(=O)CCCN=C1NS(=O)(=O)c2ccccc21)C(=O)Nc1ccccc1[N+](=O)[O-] (stereo not given)	4	nt	nt	nt	nt
O=C(CSc1nc2nc(-c3cccs3)cc(C(F)(F)F)c2c(=O)[nH]1)Nc1c(F)c(F)c(F)c(F)c1F	1	-3	4	-3	5
